Source: ChEMBL document CHEMBL1139819, “Cyanopyridyl containing 1,4-dihydroindeno[1,2-c]pyrazoles as potent checkpoint kinase 1 inhibitors: improving oral biovailability” (Bioorg Med Chem Lett, 2007)

Experiments:
[1] = target: T1, Serine/threonine-protein kinase Chk1 (Homo sapiens, UniProt O14757); assay: Inhibition of recombinant CHK1
T1 sequence (O14757 whole entry): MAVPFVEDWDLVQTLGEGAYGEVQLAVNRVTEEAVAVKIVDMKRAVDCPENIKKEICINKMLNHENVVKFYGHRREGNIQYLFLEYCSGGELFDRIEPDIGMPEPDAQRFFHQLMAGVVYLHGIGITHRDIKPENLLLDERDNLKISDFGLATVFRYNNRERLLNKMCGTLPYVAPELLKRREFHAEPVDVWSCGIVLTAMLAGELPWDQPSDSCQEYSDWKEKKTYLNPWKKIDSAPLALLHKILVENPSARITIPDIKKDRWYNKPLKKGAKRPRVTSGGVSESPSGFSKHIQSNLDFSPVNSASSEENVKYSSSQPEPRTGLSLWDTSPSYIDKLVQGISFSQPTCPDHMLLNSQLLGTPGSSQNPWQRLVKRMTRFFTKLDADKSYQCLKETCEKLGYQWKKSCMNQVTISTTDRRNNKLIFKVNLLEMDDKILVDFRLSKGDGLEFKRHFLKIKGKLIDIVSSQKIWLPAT
Method in brief: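 Substrate is 5 µM human biotinylated Cdc25c peptide. Buffer is 25 mM Hepes pH 7.4, 10 mM MgCl2, Triton X-100, 0.5 mM DTT. ATP at 5 µM plus 33P-ATP, with 2% DMSO. Run 30 min at room temperature, stopped with NaCl/EDTA, then 33P incorporation captured on a Flash Plate.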

HeLa = assay: Antiproliferative activity against HeLa cells assessed as […] by MTS assay; type: functional, cell-based; conditions: Homo sapiens
Method in brief: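 MTS proliferation assay in HeLa cells. […] For the combination, the regression baseline was set to the inhibition given by 150 nM doxorubicin alone. The combo/single EC50 ratio indexes potentiation.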

[2] = AUC in mouse at 10 mg/kg, ip; type: ADME, organism-based; design: dose 10 mg/kg, route intraperitoneal; conditions: plasma
Method in brief: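 Mice dosed intraperitoneally at 10 mg/kg. Vehicle is 2.5% EtOH, 5% Tween 80, 25% PEG400 in PBS, or for some entries 10% NMP, 20% Solutol, 70% PBS. Plasma exposure is given as AUC.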

[3] = Dissociation constant, pKa of the compound; type: physicochemical
[4] = AUC in mouse at 10 mg/kg, po; type: ADME, organism-based; design: dose 10 mg/kg, route oral; conditions: plasma
Method in brief: (§1)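 Oral dosing in mice at 10 mg/kg. Plasma exposure read as AUC and Cmax.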

[5] = Antiproliferative activity against H1299 cells assessed as reduction in G2/M cell population by FACS assay; type: functional, cell-based; conditions: Homo sapiens, NCI-H1299
Method in brief: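 Cell cycle analysis by FACS in H1299 cells. EC50 is the inhibitor concentration that halves the G2/M population induced by 500 nM doxorubicin (combo). It was also measured without doxorubicin (single).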

[6] = Volume of distribution in mouse at 3.0 mg/kg, iv; type: ADME, organism-based; design: dose 3 mg/kg, route intravenous; conditions: in vivo
[7] = Half life in mouse at 3.0 mg/kg, iv; type: ADME, organism-based; design: dose 3 mg/kg, route intravenous; conditions: in vivo
Mus musculus = assay: AUC in mouse at 3.0 mg/kg, iv; type: ADME, organism-based, Plasma; design: dose 3 mg/kg, route intravenous; conditions: in vivo
[8] = Cmax in mouse at 10 mg/kg, po; type: ADME, organism-based; design: dose 10 mg/kg, route oral; conditions: in vivo; method in brief: as §1
[9] = Oral bioavailability in mouse at 10 mg/kg; type: ADME, organism-based; conditions: in vivo
[10] = AUC in Nu/Nu mouse at 10 mg/kg/day, po in NMP; type: ADME, organism-based; design: route oral; conditions: plasma
Method in brief: (§2)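 Oral dosing in Nu/Nu mice at 10, 25 or 50 mkd in one of two vehicles, NMP or Phosal.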

[11] = AUC in Nu/Nu mouse at 25 mg/kg/day, po in NMP; type: ADME, organism-based; design: route oral; conditions: plasma; method in brief: as §2
[12] = AUC in Nu/Nu mouse at 50 mg/kg/day, po in NMP; type: ADME, organism-based; design: route oral; conditions: plasma; method in brief: as §2
[13] = AUC in Nu/Nu mouse at 10 mg/kg/day, po in phosal; type: ADME, organism-based; design: route oral; conditions: plasma; method in brief: as §2
[14] = AUC in Nu/Nu mouse at 25 mg/kg/day, po in phosal; type: ADME, organism-based; design: route oral; conditions: plasma; method in brief: as §2
[15] = AUC in Nu/Nu mouse at 50 mg/kg/day, po in phosal; type: ADME, organism-based; design: route oral; conditions: plasma; method in brief: as §2

| SMILES | IC50 [1] [nM] | EC50 (HeLa) [nM] | AUC [2] [ng·h/mL] | pKa [3] | other results |
| --- | --- | --- | --- | --- | --- |
| COc1cc2c(cc1OCCc1scnc1C)-c1[nH]nc(-c3ccc(C#N)nc3)c1C2 | 1.1 | – | – | – | – |
| N#Cc1ccc(-c2n[nH]c3c2Cc2ccc(OCCN4CCOCC4)cc2-3)cn1 | – | > 59000 | 5700 | 5.7 | – |
| COc1cc2c(cc1OCCO)-c1[nH]nc(-c3ccc(C#N)nc3)c1C2 | 2.6 | – | – | – | – |
| N#Cc1ccc(-c2n[nH]c3c2Cc2ccc(OCCCN4CCCOCC4)cc2-3)cn1 | 0.92 | 5400 | – | 9.1 | AUC [4]: 31 ng·h/mL |
| Cc1ncsc1CCOc1ccc2c(c1)-c1[nH]nc(-c3ccc(C#N)nc3)c1C2 | 6.4 | 7600 | – | 3.3 | – |
| N#Cc1ccc(-c2n[nH]c3c2Cc2ccc(OCCCC4CCNCC4)cc2-3)cn1 | 1 | 2700 | – | 11 | – |
| COc1cc2c(cc1OCCc1scnc1C)Cc1c(-c3ccc(C#N)nc3)n[nH]c1-2 | 2.5 | – | – | – | – |
| N#Cc1ccc(-c2n[nH]c3c2Cc2ccc(OCCCn4ccnc4)cc2-3)cn1 | 1.1 | > 59000 | – | 7.2 | – |
| N#Cc1ccc(-c2n[nH]c3c2Cc2cc(OCCN4CCOCC4)ccc2-3)cn1 | 6.5 | > 59000 | – | – | – |
| N#Cc1ccc(-c2n[nH]c3c2Cc2ccc(NC(=O)CCN4CCOCC4)cc2-3)cn1 | 16 | 33000 | – | – | – |
| COc1cc2c(cc1OCCN1CCOCC1)-c1[nH]nc(-c3ccc(C#N)nc3)c1C2 | 3 | – | 930 | – | – |
| COc1cc2c(cc1OC)-c1[nH]nc(-c3ccc(C#N)nc3)c1C2 | – | > 59000 | – | – | EC50 [5]: > 10000 nM |
| COc1cc2c(cc1OCCN1CCOCC1)Cc1c(-c3ccc(C#N)nc3)n[nH]c1-2 | 3.8 | – | – | – | – |
| CN1CCN(CCCOc2ccc3c(c2)-c2[nH]nc(-c4ccc(C#N)nc4)c2C3)CC1 | 1.5 | 6200 | – | 9.1 | – |
| N#Cc1ccc(-c2n[nH]c3c2Cc2ccc(CCCCN4CCOCC4)cc2-3)cn1 | 1.2 | 9700 | – | – | – |
| N#Cc1ccc(-c2n[nH]c3c2Cc2ccc(OCCCN4CCOCC4)cc2-3)cn1 | 3.2 | > 59000 | 2600 | – | AUC [4]: 3000 ng·h/mL; Vd [6]: 7.6 L/kg; half-life [7]: 1.4 h; AUC (Mus musculus): 2000 ng·h/mL; Cmax [8]: 660 nM; bioavailability [9]: 44% |
| N#Cc1ccc(-c2n[nH]c3c2Cc2ccc(OCCCCCN4CCOCC4)cc2-3)cn1 | 1.4 | 8100 | – | – | – |
| CC(=O)N1CCN(CCCCOc2ccc3c(c2)-c2[nH]nc(-c4ccc(C#N)nc4)c2C3)CC1 | 1.5 | 33000 | 2200 | 6.9 | – |
| N#Cc1ccc(-c2n[nH]c3c2Cc2ccc(OCCOCCN4CCOCC4)cc2-3)cn1 | 1.8 | 29000 | 1700 | 6.1 | – |
| N#Cc1ccc(-c2n[nH]c3c2Cc2ccc(NCCN4CCOCC4)cc2-3)cn1 | 7 | > 59000 | – | – | – |
| COc1cc2c(cc1OCc1ccccn1)Cc1c(-c3ccc(C#N)nc3)n[nH]c1-2 | 3.7 | – | 470 | – | – |
| C[C@@H]1CN(CCCOc2ccc3c(c2)-c2[nH]nc(-c4ccc(C#N)nc4)c2C3)C[C@H](C)O1 | 1 | > 52000 | 3000 | 6.1 | – |
| COc1cc2c(cc1OCCO)Cc1c(-c3ccc(C#N)nc3)n[nH]c1-2 | 3.1 | – | 300 | – | – |
| N#Cc1ccc(-c2n[nH]c3c2Cc2ccc(OCCCCN4CCOCC4)cc2-3)cn1 | 0.75 | 21000 | 10400 | – | AUC [4]: > 3300 ng·h/mL; Vd [6]: 6.9 L/kg; half-life [7]: 1.4 h; AUC (Mus musculus): 2100 ng·h/mL; Cmax [8]: 770 nM; bioavailability [9]: > 50%; AUC [10]: 6000 ng·h/mL; AUC [11]: 12000 ng·h/mL; AUC [12]: 25000 ng·h/mL; AUC [13]: 5000 ng·h/mL; AUC [14]: 15000 ng·h/mL; AUC [15]: 32000 ng·h/mL |
| COc1cc2c(cc1OC)-c1n[nH]c(-c3ccc(-c4ccc(O)cc4)cc3)c1C2 | – | > 59000 | – | – | EC50 [5]: > 10000 nM |
| N#Cc1ccc(-c2n[nH]c3c2Cc2ccc(OCCCc4cccs4)cc2-3)cn1 | 52 | > 59000 | – | 1.6 | – |
| N#Cc1ccc(-c2n[nH]c3c2Cc2ccc(OCCCN4CCCCC4)cc2-3)cn1 | 2.6 | 4000 | – | 9.1 | – |
| N#Cc1ccc(-c2n[nH]c3c2Cc2cc(OCCCN4CCOCC4)ccc2-3)cn1 | 6.4 | > 59000 | – | – | – |
